Consider two compounds from ChEMBL document CHEMBL1144102, “New cytotoxic polyacetylenes from the marine sponge Petrosia” (1999).

Converted amounts (≈) assume the structure as drawn.

Type in all cases: functional
One assay concerns SK-MEL-2. Kind of assay: Cytotoxicity against human SK-MEL-2 cells by MTT assay. As to conditions: read-out: ED50 (the source's name).
The test system of another assay is A549. As to the kind of experiment: Cytotoxicity against human A549 cells by MTT assay. As to conditions: read-out: ED50 (the source's name).
Assay [1] deals with Simian virus 40. Kind of assay: Antiviral activity against SV40 virus assessed as inhibition of DNA replication at 125 uM. As to conditions: Betapolyomavirus macacae. The gist of the method: (§1)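 Cell-free SV40 origin DNA replication: mixtures contained 40 mM creatine phosphate-di-Tris (pH 7.7), creatine kinase, 7 mM MgCl2, 0.5 mM DTT, 4 mM ATP, 200 µM UTP/GTP/CTP, 100 µM dATP/dGTP/dCTP, 25 µM [3H]dTTP, SV40 T-Ag, SV40 origin plasmid (pUC) and replication proteins. Incubated 90 min at 37 °C, then acid-insoluble radioactivity counted.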

The test system of assay [2] is Simian virus 40. Kind of assay: Antiviral activity against SV40 virus assessed as inhibition of DNA replication at 500 uM. The following applies: Betapolyomavirus macacae. Summed up:
as §1

A further assay relates to HCT-15. Kind of assay: Cytotoxicity against human HCT-15 cells by MTT assay. The following applies: read-out: ED50 (the source's name).
The test system of assay [3] is Simian virus 40. As to the kind of experiment: Antiviral activity against SV40 virus assessed as inhibition of DNA replication at 250 uM. As to conditions: Betapolyomavirus macacae. The gist of the method: as §1
In the next assay the test system is XF498. Kind of assay: Cytotoxicity against human XF498 cells by MTT assay. As to conditions: read-out: ED50 (the source's name). Background: Tetrazolium dyes change colour on reduction, which living cells bring about.
A further assay deals with SK-OV-3. As to the kind of experiment: Cytotoxicity against human SKOV3 cells by MTT assay. As to conditions: read-out: ED50 (the source's name).

As usually defined, the inhibition is the drop in the measured response relative to a control, in per cent. For `C#C/C=C\CCCCCCCCCCCCC/C=C\CCCC/C=C\CCCCC#C[C@@H](O)C#CCCCCCC/C=C/[C@H](O)C#C` [NOR-3S,14S-PETROCORTYNE A], the EC50 in the assay with SK-MEL-2 is 3.8 µg/mL (≈ 5.93 µM); in the assay with A549 it was 7.3 µg/mL (≈ 11.4 µM); in the assay with HCT-15, 3.5 µg/mL (≈ 5.46 µM); in the assay on XF498, 6.1 µg/mL (≈ 9.52 µM); with SK-OV-3, 4.4 µg/mL (≈ 6.86 µM). Besides, the inhibition at 125 µM with Simian virus 40 [1] came to 12%. The inhibition at 500 µM with Simian virus 40 [2] was 70%. Also, the inhibition at 250 µM in the assay on Simian virus 40 [3] is 47%.

`C#C/C=C\CCCCCCCCCCCCC/C=C/C(=O)CCCC/C=C\CCCCC#C[C@@H](O)C#CCCCCCC/C=C/[C@H](O)C#C` [PETROTETRAYNDIOL C]: the EC50 was 4.1 µg/mL (≈ 6.13 µM) in the assay on SK-MEL-2; more than 10 µg/mL in the assay on A549; 5.7 µg/mL (≈ 8.52 µM) in the assay with HCT-15; 12.7 µg/mL (≈ 19 µM) with XF498; 4.2 µg/mL (≈ 6.28 µM) in the assay with SK-OV-3. Also, the inhibition at 125 µM with Simian virus 40 [1] stood at 45%. Further, in the assay with Simian virus 40 [2], the inhibition at 500 µM came out at 81%. Also, the inhibition at 250 µM in the assay with Simian virus 40 [3] was 46%.
